Key:
Assay type in all cases: functional
Mus musculus [1] = assay: Intestinal ulcerogenic activity at a dose of 300 mg/kg
Method in brief: (§1)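 Fed animals were gavaged with compound on 3 consecutive days and killed 24 h after the last dose. Intestines were examined for ulcers. Read-out: ulcer incidence per group of 8 and lesion length (mm/mouse ± SE).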

Mus musculus [2] = assay: Inhibitory activity against carrageenan induced paw edema in mice; set-up: concentration or dose not given beside the values
Mus musculus [3] = assay: Intestinal ulcerogenic activity at a dose of 100 mg/kg; method in brief: as §1
Mus musculus [4] = assay: Intestinal ulcerogenic activity at a dose of 60 mg/kg; method in brief: as §1
Mus musculus [5] = assay: Gastric ulcerogenic activity at a dose of 300 mg/kg
Method in brief: (§2)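 Mice fasted 24 h with water available. Compound in methyl cellulose vehicle given by oral gavage at 0.5 mL/100 g body weight. Animals were killed after 4 h and stomachs examined for lesions under a dissecting microscope. Read-out: ulcer incidence per group of 8 and lesion length (mm/mouse ± SE).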

Mus musculus [6] = assay: The compound was evaluated for inhibition of edema induced by bradykinin at 100 ug/mL
Method in brief: (§3)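 Mice, six per group, dosed orally at 100 mg/kg. After 60 min, 0.01 mL of phlogistic agent (arachidonic acid or bradykinin) was injected subcutaneously into the right hind paw plantar surface. Edema was measured by dial thickness gauge and the effect expressed as percent inhibition.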

Mus musculus [7] = assay: Antiinflammatory activity against CPE in mice following peroral administration of 60 mg/kg; conditions: route oral
Method in brief: (§4)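 Female albino mice (22 ± 2 g), six per group, dosed orally. After 60 min, 0.01 mL of 2% carrageenan was injected subcutaneously into the right hind paw plantar surface. Edema was read with a dial thickness gauge 3 h later. ED50 was given in mg/kg po with 95% confidence limits.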

Mus musculus [8] = assay: Intestinal ulcerogenic activity at a dose of 60 mg/kg:group of 8 mouse considered for the test; method in brief: as §1
Mus musculus [9] = assay: Intestinal ulcerogenic activity at a dose of 300 mg/kg: 8 mice were considered for the test; method in brief: as §1
Mus musculus [10] = assay: The compound was evaluated for inhibition of edema induced by PGE at […]
Method in brief: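 Mice, six per group, dosed orally at 100 mg/kg. After 60 min, PGE2 (20 μg/0.01 mL) was injected subcutaneously into the right hind paw plantar surface. Edema was measured with a dial thickness gauge and the effect expressed as percent inhibition.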

Mus musculus [11] = assay: Gastric ulcerogenic activity at a dose of 100 mg/kg; method in brief: as §2
Mus musculus [12] = assay: The compound was evaluated for inhibition of edema induced by serotonin at 250 ug/mL
Method in brief: (§5)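 Female albino mice (22 ± 2 g, local breed), six per group, housed in eights with free food and water, acclimatised at least 2 days. Compound given orally at 100 mg/kg; 60 min later 0.01 mL of the phlogistic agent (histamine or serotonin) injected subcutaneously into the right hind paw plantar surface. Paw edema measured with a dial thickness gauge; effect expressed as percent inhibition.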

Mus musculus [13] = assay: The compound was evaluated for inhibition of edema induced by arachidonic acid at 1 mg/mL; method in brief: as §3
Mus musculus [14] = assay: Gastric ulcerogenic activity at a dose of 100 mg/kg: 8 mice were considered for the test; method in brief: as §2
Mus musculus [15] = species: Mus musculus; assay: Analgesic activity in mice; set-up: concentration or dose not given beside the values
Method in brief: (§6)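 Female albino mice (22 ± 2 g, local breed), groups of eight, dosed orally at 100 mg/kg as a suspension in 5% gum arabic syrup. After 1 h, 3% acetic acid was given ip at 300 mg/kg. Stretches were counted over 10 min, starting 5 min after injection. Percent activity = |n − n'|/n × 100 against syrup-only controls (n = 6).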

Mus musculus [16] = assay: Gastric ulcerogenic activity at a dose of 300 mg/kg: 8 mice were considered for the test; method in brief: as §2
Mus musculus [17] = assay: Intestinal ulcerogenic activity at a dose of 100 mg/kg: 8 mice were considered for the test; method in brief: as §1
Mus musculus [18] = assay: Gastric ulcerogenic activity at a dose of 60 mg/kg; method in brief: as §2
Mus musculus [19] = assay: The compound was evaluated for inhibition of edema induced by histamine at 10 mg/mL; method in brief: as §5
Mus musculus [20] = assay: Gastric ulcerogenic activity at a dose of 60 mg/kg: 8 mice were considered for the test; method in brief: as §2
Mus musculus [21] = assay: Intestinal ulcerogenic activity at a dose of 60 mg/kg: 8 mice were considered for the test; method in brief: as §1
Mus musculus [22] = assay: Antiinflammatory activity against CPE in mice following peroral administration of 30 mg/kg; conditions: route oral; method in brief: as §4
Mus musculus [23] = assay: Intestinal ulcerogenic activity at a dose of 30 mg/kg: group of 8 mice were considered for the test; method in brief: as §1
Mus musculus [24] = assay: Gastric ulcerogenic activity at a dose of 300 mg/kg:group of 8 mouse considered for the test; method in brief: as §2
Mus musculus [25] = assay: Gastric ulcerogenic activity at a dose of 30 mg/kg; method in brief: as §2
Mus musculus [26] = assay: Intestinal ulcerogenic activity at a dose of 30 mg/kg; method in brief: as §1
Mus musculus [27] = assay: Gastric ulcerogenic activity at a dose of 100 mg/kg:group of 8 mouse considered for the test; method in brief: as §2
Mus musculus [28] = assay: Intestinal ulcerogenic activity at a dose of 100 mg/kg: group of 8 mice were considered for the test; method in brief: as §1
Mus musculus [29] = assay: Gastric ulcerogenic activity at a dose of 30 mg/kg:group of 8 mouse considered for the test; method in brief: as §2
Mus musculus [30] = assay: Intestinal ulcerogenic activity at a dose of 300 mg/kg: group of 8 mice were considered for the test; method in brief: as §1
Mus musculus [31] = assay: Gastric ulcerogenic activity at a dose of 50 mg/kg; method in brief: as §2
Mus musculus [32] = assay: Intestinal ulcerogenic activity at a dose of 20 mg/kg: 8 mice were considered for the test; method in brief: as §1
Mus musculus [33] = assay: Gastric ulcerogenic activity at a dose of 20 mg/kg; method in brief: as §2
Mus musculus [34] = assay: Intestinal ulcerogenic activity at a dose of 50 mg/kg: 8 mice were considered for the test; method in brief: as §1
Mus musculus [35] = assay: Antiinflammatory activity against CPE in mice following peroral administration of 20 mg/kg; conditions: route oral; method in brief: as §4
Mus musculus [36] = assay: Intestinal ulcerogenic activity at a dose of 50 mg/kg; method in brief: as §1
Mus musculus [37] = assay: Gastric ulcerogenic activity at a dose of 20 mg/kg: 8 mice were considered for the test; method in brief: as §2
Mus musculus [38] = assay: Intestinal ulcerogenic activity at a dose of 20 mg/kg; method in brief: as §1
Mus musculus [39] = assay: Gastric ulcerogenic activity at a dose of 50 mg/kg: 8 mice were considered for the test; method in brief: as §2
Mus musculus [40] = species: Mus musculus; assay: Analgesic activity in mice.; method in brief: as §6
Mus musculus [41] = assay: Gastric ulcerogenic activity at a dose of 10 mg/kg; method in brief: as §2
Mus musculus [42] = assay: Gastric ulcerogenic activity at a dose of 10 mg/kg: 8 mice were considered for the test; method in brief: as §2
Mus musculus [43] = assay: Intestinal ulcerogenic activity at a dose of 10 mg/kg; method in brief: as §1
Mus musculus [44] = assay: The compound was evaluated for inhibition of edema induced by serotonin at 250 micro g/mL; method in brief: as §5
Mus musculus [45] = assay: Intestinal ulcerogenic activity at a dose of 10 mg/kg; 8 mice were considered for the test; method in brief: as §1
Mus musculus [46] = assay: The compound was evaluated for inhibition of edema induced by bradykinin at 100 micro g/mL; method in brief: as §3
Mus musculus [47] = assay: Antiinflammatory activity against CPE in mice following peroral administration of 10 mg/kg; conditions: route oral; method in brief: as §4
Mus musculus [48] = assay: Inhibitory activity against carrageenan induced mouse paw edema in mice.

Structure (SMILES)	Inhibition (Mus musculus [2]) [%]	Lesion length (Mus musculus [3]) [mm mice-1]	Inhibition (Mus musculus [6]) [%]	Inhibition (Mus musculus [10]) [%]	Inhibition (Mus musculus [12]) [%]	Inhibition (Mus musculus [13]) [%]	Analgesic activity (Mus musculus [15]) [%]	Inhibition (Mus musculus [19]) [%]	other results
O=c1oc2ccc(Cl)cc2n1CCc1ccccn1	62.3	0	7	64.8	10.5	42	96.96	9	Lesion length (Mus musculus [1]): 0.1 mm mice-1; Lesion length (Mus musculus [4]): 0 mm mice-1; Lesion length (Mus musculus [5]): 0.9 mm mice-1; ED50 (Mus musculus [7]): 63 mg/kg; Ulcer incidence (Mus musculus [8]): 0 number/group; Ulcer incidence (Mus musculus [9]): 1 number/group; Lesion length (Mus musculus [11]): 0.2 mm mice-1; Ulcer incidence (Mus musculus [14]): 1 number/group; Ulcer incidence (Mus musculus [16]): 4 number/group; Ulcer incidence (Mus musculus [17]): 0 number/group; Lesion length (Mus musculus [18]): 0 mm mice-1; Ulcer incidence (Mus musculus [20]): 0 number/group
O=c1oc2ccccc2n1CCc1ccncc1	59.1	0	6.4	62.2	9.4	38.9	96.06	7.6	Lesion length (Mus musculus [1]): 0.1 mm mice-1; Ulcer incidence (Mus musculus [21]): 0 number/group; Lesion length (Mus musculus [4]): 0 mm mice-1; Lesion length (Mus musculus [5]): 0.9 mm mice-1; ED50 (Mus musculus [7]): 57 mg/kg; Ulcer incidence (Mus musculus [9]): 2 number/group; Lesion length (Mus musculus [11]): 0 mm mice-1; Ulcer incidence (Mus musculus [14]): 0 number/group; Ulcer incidence (Mus musculus [16]): 5 number/group; Ulcer incidence (Mus musculus [17]): 0 number/group; Lesion length (Mus musculus [18]): 0 mm mice-1; Ulcer incidence (Mus musculus [20]): 0 number/group
COc1ccc(C(=O)c2ccc3c(c2)oc(=O)n3CCc2ccccn2)cc1	30.8		13		9.9	40	80.34	5.4	
O=C(c1ccc2c(c1)oc(=O)n2CCc1ccccn1)c1ccccc1Cl	37.1	0	6.4	53	18.2	46	91.74	5	ED50 (Mus musculus [22]): 25.5 mg/kg; Lesion length (Mus musculus [1]): 0.2 mm mice-1; Ulcer incidence (Mus musculus [23]): 0 number/group; Lesion length (Mus musculus [5]): 0.4 mm mice-1; Ulcer incidence (Mus musculus [24]): 2 number/group; Lesion length (Mus musculus [25]): 0 mm mice-1; Lesion length (Mus musculus [26]): 0 mm mice-1; Ulcer incidence (Mus musculus [27]): 0 number/group; Ulcer incidence (Mus musculus [28]): 0 number/group; Ulcer incidence (Mus musculus [29]): 0 number/group; Lesion length (Mus musculus [11]): 0 mm mice-1; Ulcer incidence (Mus musculus [30]): 0 number/group
O=c1oc2ccccc2n1CCc1ccccn1	55.2	0	6	56.2	10.2	41.3	92.17	5.5	Lesion length (Mus musculus [1]): 0.07 mm mice-1; Ulcer incidence (Mus musculus [21]): 0 number/group; Lesion length (Mus musculus [4]): 0 mm mice-1; Lesion length (Mus musculus [5]): 0.7 mm mice-1; ED50 (Mus musculus [7]): 55 mg/kg; Ulcer incidence (Mus musculus [9]): 0 number/group; Ulcer incidence (Mus musculus [14]): 1 number/group; Ulcer incidence (Mus musculus [16]): 4 number/group; Ulcer incidence (Mus musculus [17]): 0 number/group; Lesion length (Mus musculus [18]): 0 mm mice-1; Ulcer incidence (Mus musculus [20]): 0 number/group
O=c1oc2ccc(Cl)cc2n1CCc1ccncc1	68.5	0.15	9	68	13.1	51.2	100	11	Lesion length (Mus musculus [31]): 0 mm mice-1; Ulcer incidence (Mus musculus [32]): 0 number/group; Lesion length (Mus musculus [33]): 0 mm mice-1; Ulcer incidence (Mus musculus [34]): 0 number/group; ED50 (Mus musculus [35]): 18.2 mg/kg; Lesion length (Mus musculus [11]): 0.4 mm mice-1; Ulcer incidence (Mus musculus [14]): 1 number/group; Ulcer incidence (Mus musculus [17]): 0 number/group; Lesion length (Mus musculus [36]): 0 mm mice-1; Ulcer incidence (Mus musculus [37]): 0 number/group; Lesion length (Mus musculus [38]): 0 mm mice-1; Ulcer incidence (Mus musculus [39]): 0 number/group
CC(=O)c1ccc2c(c1)oc(=O)n2CCc1ccncc1	10.3						38.46		
CC(=O)c1ccc2c(c1)oc(=O)n2CCc1ccccn1	5.6						48.74		
O=C(c1ccccc1Cl)c1cc2oc(=O)n(CCc3ccccn3)c2cc1Cl	19.7		7.6		9	37	72.67	10	
O=C(c1ccccc1)c1ccc2c(c1)oc(=O)n2CCc1ccccn1	37.1		11		9.8	32	79.49	6	
O=C(c1ccc2c(c1)oc(=O)n2CCc1ccncc1)c1ccccc1Cl	38.6		7		10	39	84.35	7.4	
O=C(c1ccccc1)c1ccc2c(c1)oc(=O)n2CCc1ccncc1	46.5		10		14.1	36.5	85.47	8.5	
COc1ccc(C(=O)c2ccc3c(c2)oc(=O)n3CCc2ccncc2)cc1	25.9		10		15	32	75.21	8	
CC(=O)Oc1ccccc1C(=O)O [ASPIRIN]									Analgesic activity (Mus musculus [40]): 58.26%
COc1ccc2c(c1)c(CC(=O)O)c(C)n2C(=O)c1ccc(Cl)cc1 [INDOMETHACIN]						37		14.7	Lesion length (Mus musculus [41]): 0.6 mm mice-1; Ulcer incidence (Mus musculus [42]): 7 number/group; Lesion length (Mus musculus [43]): 0.4 mm mice-1; Inhibition (Mus musculus [44]): 10.3%; Ulcer incidence (Mus musculus [45]): 8 number/group; Inhibition (Mus musculus [46]): 13.4%; ED50 (Mus musculus [47]): 7.5 mg/kg; Inhibition (Mus musculus [48]): 21.1%

From ChEMBL document CHEMBL1125427, “Synthesis of 3-(2-pyridylethyl)benzoxazolinone derivatives: potent analgesic and antiinflammatory compounds inhibiting prostaglandin E2” (1992)
